# Test results taken from article PMC5563391 (Investigational new drugs, 2015).
# What was measured:
# Assay type in all cases: in vivo, human
# [1] = test system: placental growth factor (PlGF); experiment: Placental growth factor concentration, biomarker of VEGF receptor inhibition; details: arm A
# How it was run: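 Arm A patients received oral test compound once weekly on days 1, 8 and 15 of 28-day cycles, at 10–690 mg. At designated time points after the first dose, blood for PlGF measurement was collected together with pharmacokinetic samples. The change from baseline in PlGF was assessed against dose.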
# [2] = test system: peripheral blood mononuclear cells; experiment: Cell cycle analysis by flow cytometry; details: arm A
# How it was run: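 Adults with hematologic malignancies received oral test compound once weekly on days 1, 8 and 15 of 28-day cycles, at doses from 10 to 690 mg. Blood for pharmacodynamics was drawn alongside pharmacokinetic samples. Peripheral blood mononuclear cells were analysed by flow cytometry for the percentage of cells with 2N, 4N or >4N DNA. Only patients with enough cycling cells at baseline were evaluable.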
# [3] = Phase 1 pharmacokinetics of ilorasertib in plasma; details: for AUC(0-t) / Cmax / Tmax / half-life / AUC(0-inf): human, plasma; for half-life: t1/2, arm D
# How it was run: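 Arm A patients took oral test compound once weekly, in the morning, on days 1, 8 and 15 of 28-day cycles, at 10–690 mg. Plasma was sampled intensively up to 72 h after dosing on days 1 and 15. Noncompartmental analysis gave Cmax, Tmax, t½, AUCt and AUC∞, plus dose-normalized values. Results are summarized by dose level as mean ± SD, with individual values where N=1.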
# [4] = arm A, oral once weekly, first dose, 10 mg, N=3, mean ± SD
# [5] = arm A, oral once weekly, first dose, 20 mg, N=1
# [6] = arm A, oral once weekly, first dose, 40 mg, N=1
# [7] = arm A, oral once weekly, first dose, 80 mg, N=2, mean ± SD
# [8] = arm A, oral once weekly, first dose, 160 mg, N=3, mean ± SD
# [9] = arm A, oral once weekly, first dose, 240 mg, N=5, mean ± SD
# [10] = arm A, oral once weekly, first dose, 340 mg, N=3, mean ± SD
# [11] = arm A, oral once weekly, first dose, 440 mg, N=4, mean ± SD
# [12] = arm A, oral once weekly, first dose, 540 mg, N=3, mean ± SD
# [13] = arm A, oral once weekly, first dose, 640 mg, N=6, mean ± SD
# [14] = arm A, oral once weekly, first dose, 690 mg, N=1
# [15] = arm A, oral once weekly, first dose, all doses, N=32, mean ± SD
# [16] = iv, 32 mg, arm D, IV infusion, 32 mg, day 1, N=4, mean ± SD
# [17] = iv, 32 mg, arm D, IV infusion, 32 mg, day 15, N=3, mean ± SD
# [18] = po, 40 mg, arm A, oral once weekly, first dose, N=1
compound,measurement,setting,value
Nc1ncc(-c2cnn(CCO)c2)c2scc(-c3ccc(NC(=O)Nc4cccc(F)c4)cc3)c12 [Ilorasertib],increase in PlGF,"[1]; after the first dose, dose range 10 to 690 mg",≥ 2 fold
same,relationship between dose and the magnitude of change in PlGF,[1],no apparent relationship
same,association between ilorasertib dose and cell cycle arrest,[2],No association
same,increase in the number of cells with 4N DNA and polyploidy,[2]; 9 patients with sufficient cycling cells at baseline,≥ 2 fold
same,coefficient of variation for dose-normalized Cmax,"[3]; arm A, oral",approximately 66%
same,AUC0–24/D (dose-normalized AUC0–24),[3]; [4],65.8 ± 35.0 ng·h/mL/mg
same,AUC∞/D (dose-normalized AUC∞),[3]; [4],70.9 ± 37.9 ng·h/mL/mg
same,Cmax/D (dose-normalized Cmax),[3]; [4],3.74 ± 1.56 ng/mL/mg
same,AUC0–24/D (dose-normalized AUC0–24),[3]; [5],27.2 ng·h/mL/mg
same,AUC∞/D (dose-normalized AUC∞),[3]; [5],28.5 ng·h/mL/mg
same,Cmax/D (dose-normalized Cmax),[3]; [5],2.98 ng/mL/mg
same,AUC0–24/D (dose-normalized AUC0–24),[3]; [6],43.9 ng·h/mL/mg
same,AUC∞/D (dose-normalized AUC∞),[3]; [6],45.8 ng·h/mL/mg
same,Cmax/D (dose-normalized Cmax),[3]; [6],4.95 ng/mL/mg
same,AUC0–24/D (dose-normalized AUC0–24),[3]; [7],15.2 ± 5.10 ng·h/mL/mg
same,AUC∞/D (dose-normalized AUC∞),[3]; [7],15.7 ± 5.18 ng·h/mL/mg
same,Cmax/D (dose-normalized Cmax),[3]; [7],1.44 ± 4.90 ng/mL/mg
same,AUC0–24/D (dose-normalized AUC0–24),[3]; [8],19.4 ± 8.86 ng·h/mL/mg
same,AUC∞/D (dose-normalized AUC∞),[3]; [8],20.2 ± 9.28 ng·h/mL/mg
same,Cmax/D (dose-normalized Cmax),[3]; [8],1.86 ± 0.98 ng/mL/mg
same,AUC0–24/D (dose-normalized AUC0–24),[3]; [9],16.6 ± 12.4 ng·h/mL/mg
same,AUC∞/D (dose-normalized AUC∞),[3]; [9],17.5 ± 13.5 ng·h/mL/mg
same,Cmax/D (dose-normalized Cmax),[3]; [9],1.22 ± 0.59 ng/mL/mg
same,AUC0–24/D (dose-normalized AUC0–24),[3]; [10],16.9 ± 2.56 ng·h/mL/mg
same,AUC∞/D (dose-normalized AUC∞),[3]; [10],17.7 ± 2.09 ng·h/mL/mg
same,Cmax/D (dose-normalized Cmax),[3]; [10],1.74 ± 1.0 ng/mL/mg
same,AUC0–24/D (dose-normalized AUC0–24),[3]; [11],30.7 ± 17.1 ng·h/mL/mg
same,AUC∞/D (dose-normalized AUC∞),[3]; [11],32.1 ± 18.0 ng·h/mL/mg
same,Cmax/D (dose-normalized Cmax),[3]; [11],2.88 ± 1.89 ng/mL/mg
same,AUC0–24/D (dose-normalized AUC0–24),[3]; [12],10.7 ± 2.0 ng·h/mL/mg
same,AUC∞/D (dose-normalized AUC∞),[3]; [12],11.1 ± 2.28 ng·h/mL/mg
same,Cmax/D (dose-normalized Cmax),[3]; [12],0.964 ± 0.183 ng/mL/mg
same,AUC0–24/D (dose-normalized AUC0–24),[3]; [13],30.7 ± 23.1 ng·h/mL/mg
same,AUC∞/D (dose-normalized AUC∞),[3]; [13],31.7 ± 23.4 ng·h/mL/mg
same,Cmax/D (dose-normalized Cmax),[3]; [13],2.42 ± 1.57 ng/mL/mg
same,AUC0–24/D (dose-normalized AUC0–24),[3]; [14],11.7 ng·h/mL/mg
same,AUC∞/D (dose-normalized AUC∞),[3]; [14],12.3 ng·h/mL/mg
same,Cmax/D (dose-normalized Cmax),[3]; [14],1.22 ng/mL/mg
same,AUC0–24/D (dose-normalized AUC0–24),[3]; [15],26.3 ± 21.3 ng·h/mL/mg
same,AUC∞/D (dose-normalized AUC∞),[3]; [15],27.6 ± 22.7 ng·h/mL/mg
same,Cmax/D (dose-normalized Cmax),[3]; [15],2.16 ± 1.43 ng/mL/mg
same,accumulation of study drug,"[3]; arm B, between days 1 and 15, multiple doses",no apparent accumulation
same,pharmacokinetic interaction between ilorasertib and azacitidine,"[3]; arm C, oral ilorasertib with azacitidine",no apparent pharmacokinetic drug-drug interaction
same,time of peak plasma concentrations,"[3]; arm D, IV dosing",end of the 4-hour infusion
same,AUC(0-t),"[3]; iv, 32 mg, AUC0–24, arm D, IV infusion, 32 mg, day 1, N=4, mean ± SD",4980 ± 3900 ng·h/mL
same,AUC(0-t),"[3]; iv, 32 mg, AUC0–24, arm D, IV infusion, 32 mg, day 15, N=3, mean ± SD",8220 ± 9110 ng·h/mL
same,Cmax,[3]; [16],587 ± 360 ng/mL
same,Cmax,[3]; [17],414 ± 140 ng/mL
same,Tmax,[3]; [16],4.1 ± 0.3 h
same,Tmax,[3]; [17],3.9 h
same,half-life,"[3]; iv, 32 mg, IV infusion, 32 mg, day 1, N=4",6.2 ± 5.1 h
same,half-life,"[3]; iv, 32 mg, IV infusion, 32 mg, day 15, N=3",5.8 ± 20.6 h
same,AUC(0-inf),"[3]; po, 10 mg",710 ± 380 ng·h/mL
same,AUC(0-t),"[3]; po, 10 mg, AUC0–24, arm A, oral once weekly, first dose, N=3, mean ± SD",660 ± 350 ng·h/mL
same,AUC(0-inf),"[3]; po, 20 mg",570 ng·h/mL
same,Cmax,"[3]; po, 20 mg, arm A, oral once weekly, first dose, N=1",60 ng/mL
same,AUC(0-inf),"[3]; po, 40 mg",1830 ng·h/mL
same,Cmax,[3]; [18],198 ng/mL
same,Tmax,[3]; [18],3 h
same,AUC(0-inf),"[3]; po, 80 mg",1260 ± 410 ng·h/mL
same,AUC(0-t),"[3]; po, 80 mg",1220 ± 410 ng·h/mL
same,AUC(0-inf),"[3]; po, 160 mg",3240 ± 1490 ng·h/mL
same,AUC(0-inf),"[3]; po, 240 mg",4190 ± 3230 ng·h/mL
